Experimental data taken from ChEMBL document CHEMBL4311975, “Exploration of the antibiotic potentiating activity of indolglyoxylpolyamines” (Eur J Med Chem, 2019).
Converted amounts (≈) assume the structure as drawn.

What was measured:
Escherichia coli = assay: Antibacterial activity against Escherichia coli ATCC 25922 assessed as growth inhibition incubated for 18 hrs by broth dilution method; assay type: functional; settings: ATCC 25922, 18 h
Summary of the method: (§1)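 Broth microdilution following CA-SFM recommendations. Inoculum was 10^5 CFU in Mueller-Hinton broth with two-fold serial drug dilutions. Plates were incubated 18 h at 37 °C. MIC was the lowest concentration giving complete inhibition of visible growth. Values are means, n = 3.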

Klebsiella pneumoniae [1] = assay: Antibacterial activity against Klebsiella pneumoniae ATCC 13443 assessed as growth inhibition; assay type: functional
Pseudomonas aeruginosa [2] = assay: Antibacterial activity against Pseudomonas aeruginosa ATCC 27853 assessed as growth inhibition incubated for 18 hrs by broth dilution method; assay type: functional; settings: ATCC 27853, 18 h; summary of the method: as §1
[3] = tested on: Staphylococcus intermedius; assay: Antibacterial activity against Staphylococcus intermedius 1051997 assessed as growth inhibition incubated for 18 hrs by broth dilution method; assay type: functional; settings: Staphylococcus intermedius, 1051997, 18 h; summary of the method: as §1
Staphylococcus aureus [4] = assay: Antibacterial activity against Staphylococcus aureus ATCC 25923 assessed as growth inhibition incubated for 18 hrs by broth dilution method; assay type: functional; settings: ATCC 25923, 18 h; summary of the method: as §1
Acinetobacter baumannii [5] = assay: Antibacterial activity against Acinetobacter baumannii AYE assessed as growth inhibition; assay type: functional
Cryptococcus neoformans = assay: Antifungal activity against Cryptococcus neoformans ATCC 208821 assessed as growth inhibition incubated for 36 hrs by resazurin dye based assay; assay type: functional; settings: ATCC 208821, 36 h
Summary of the method: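 Cryptococcus was grown 3 days on YPD agar at 30 °C, suspended, and diluted in YNB broth to 2.5×10^3 CFU/mL. Cells were exposed to 0.008–32 μg/mL compound (final), in duplicate, for 36 h at 35 °C without shaking. Resazurin (0.006% final) was added for a further 3 h. MIC was read from absorbance at OD570–600. Means, n = 2.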

Staphylococcus aureus [6] = assay: Induction of membrane depolarization in Staphylococcus aureus measured after 15 mins by DiSC3(5) dye based spectrofluorometric method; assay type: functional, organism-based
Summary of the method: (§2)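 Bacteria were grown 24 h in MHB at 37 °C, washed in 250 mM sucrose with 5 mM MgSO4, and loaded with 3 μM DiSC3(5) for 1 h at 37 °C. Unbound dye was washed away before compound was added at varied concentrations. Fluorescence was recorded after 15 min on a spectrofluorometer, with pure 3 μM dye as the maximum. CTAB (0.01%) served as positive control.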

Acinetobacter baumannii [7] = assay: Antibacterial activity against Acinetobacter baumannii ATCC 19606 assessed as growth inhibition incubated for 18 hrs by resazurin dye based assay; assay type: functional; settings: ATCC 19606 = CIP 70.34 = JCM 6841, 18 h
Summary of the method: (§3)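 Overnight cultures were diluted 40-fold in MHB and grown 1.5–2 h at 37 °C to mid-log phase. Cells were added at 5×10^5 CFU/mL final to two-fold compound dilutions (0.008–32 μg/mL final), in duplicate, for 18 h at 37 °C. Resazurin (0.001% final) was added for 2 h and MIC read by eye. Means, n = 2.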

[8] = Cytotoxicity against human HEK293 cells measured after 20 hrs by resazurin dye based fluorescence assay; assay type: cell-based
Summary of the method: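 HEK293 cells, 5,000/well in DMEM with 10% FBS, were exposed to compound for 20 h at 37 °C, 5% CO2. Resazurin (100 μM final) was added for 3 h, then fluorescence read at ex 560/em 590. Signal was normalised to tamoxifen (74 μg/mL, 0%) and untreated growth (100%), and CC50 came from dose-response fitting. Top dose 32 μg/mL. Means, n = 2.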

Klebsiella pneumoniae [9] = assay: Antibacterial activity against Klebsiella pneumoniae ATCC 700603 assessed as growth inhibition incubated for 18 hrs by resazurin dye based assay; assay type: functional; settings: Klebsiella pneumoniae, 700603, 18 h; summary of the method: as §3
Pseudomonas aeruginosa [10] = assay: Disruption of membrane integrity in Pseudomonas aeruginosa PAO1 assessed as increase in extracellular ATP level by luciferin-luciferase reagent based luminescence assay; assay type: functional, organism-based
Summary of the method: (§4)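 Growing bacteria (P. aeruginosa PAO1 or S. aureus) in MHB at 37 °C were mixed 9:1 with compound, at 4× MIC, and vortexed for 1 s. Luciferin-luciferase reagent was added immediately and luminescence read for 5 s. ATP was quantified by internal standard addition. Squalamine served as positive control.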

[11] = Hemolytic activity against Sprague-Dawley rat RBC assessed as release of hemoglobin at 50 uM incubated for 1 hr relative to control; assay type: ADME, cell-based, Erythrocyte; settings: red blood cells (erythrocytes), read-out: Activity
Summary of the method: (§5)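 Fresh Sprague-Dawley rat erythrocytes were washed in saline and resuspended at 2% v/v. Cells were incubated with compound in DMSO/PBS for 1 h at 37 °C, then centrifuged at 200 g, and supernatant absorbance read at 540 nm. Results were normalised to DMSO/PBS (0%) and 0.1% Triton X-100 (100%). Single-point testing used 50 μM; HC50 came from 10-point curves. Means of three experiments.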

Pseudomonas aeruginosa [12] = assay: Induction of membrane depolarization in Pseudomonas aeruginosa measured after 15 mins by DiSC3(5) dye based spectrofluorometric method; assay type: functional, organism-based; summary of the method: as §2
L6 = assay: Cytotoxicity against rat L6 cells measured after 72 hrs by alamar blue assay; assay type: cell-based; settings: L6, 72 h
Summary of the method: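 Rat L6 myoblasts, 4×10^4/well in RPMI 1640 with L-glutamine and 10% FBS, received seven 3-fold dilutions (90 to 0.123 μg/mL) for 72 h. Alamar Blue was added for 2 h and fluorescence read at ex 536/em 588 nm. Podophyllotoxin served as reference. Means, n = 2.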

Pseudomonas aeruginosa [13] = assay: Potentiation of doxycycline-induced antibacterial activity against Pseudomonas aeruginosa ATCC 27853 assessed as concentration required to restore 2 ug/ml doxycycline activity measured after 18 hrs; assay type: functional
Summary of the method: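 Inoculum was 5×10^5 CFU in MHB with two-fold serial dilutions of adjuvant plus fixed doxycycline at 2 μg/mL. […] Repeated independently in triplicate.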

Staphylococcus aureus [14] = assay: Disruption of membrane integrity in Staphylococcus aureus assessed as increase in extracellular ATP level by luciferin-luciferase reagent based luminescence assay; assay type: functional, organism-based; summary of the method: as §4
Klebsiella aerogenes = assay: Disruption of membrane integrity in Enterobacter aerogenes EA289 assessed as increase in beta-lactamase hydrolysis by using chromogenic nitrocefin as substrate by spectrophotometry analysis; assay type: functional
Summary of the method: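 E. aerogenes EA289 was grown in MHB at 37 °C to OD600 0.5, washed in 20 mM potassium phosphate (pH 7.2) with 1 mM MgCl2, and readjusted to OD600 0.5. Cells were exposed to compound at 3.9–250 μM final with nitrocefin at 50 μg/mL final, at room temperature. Hydrolysis was followed as the absorbance rise at 490 nm.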

Candida albicans = assay: Antifungal activity against Candida albicans ATCC 90028 assessed as growth inhibition incubated for 36 hrs by resazurin dye based assay; assay type: functional; settings: ATCC 90028, 36 h
Summary of the method: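 Yeast was grown 3 days on YPD agar at 30 °C. Colonies were suspended and diluted in YNB broth to 2.5×10^3 CFU/mL, then added to two-fold compound dilutions (0.008–32 μg/mL final), in duplicate. Plates stood 36 h at 35 °C without shaking. Means, n = 2.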

[15] = Hemolytic activity against Sprague-Dawley rat RBC assessed as release of hemoglobin incubated for 1 hr; assay type: ADME, cell-based, Erythrocyte; settings: red blood cells (erythrocytes); summary of the method: as §5

| SMILES | MIC (Escherichia coli) | MIC (Klebsiella pneumoniae [1]) | MIC (Pseudomonas aeruginosa [2]) | MIC [3] | MIC (Staphylococcus aureus [4]) | MIC (Acinetobacter baumannii [5]) | MIC (Cryptococcus neoformans) | MIC (Acinetobacter baumannii [7]) | MIC (Klebsiella pneumoniae [9]) | Activity (Pseudomonas aeruginosa [10]) | Activity (Klebsiella aerogenes) | MIC (Candida albicans) | Activity (Staphylococcus aureus [6]) | CC50 at 20 h [8] | hemolysis at 1 h, 50 µM [11] | Activity (Pseudomonas aeruginosa [12]) | IC50 (L6) | Activity (Pseudomonas aeruginosa [13]) | Activity (Staphylococcus aureus [14]) | HC50 at 1 h [15] |
| --- | --- | --- | --- | --- | --- | --- | --- | --- | --- | --- | --- | --- | --- | --- | --- | --- | --- | --- | --- | --- |
| CC[C@H]1OC(=O)[C@H](C)[C@@H](O[C@H]2C[C@@](C)(OC)[C@@H](O)[C@H](C)O2)[C@H](C)[C@@H](O[C@@H]2O[C@H](C)C[C@H](N(C)C)[C@H]2O)[C@](C)(O)C[C@@H](C)C(=O)[C@H](C)[C@@H](O)[C@]1(C)O [ERYTHROMYCIN] | > 200 µM | > 200 µM | > 200 µM | – | – | 200 µM (≈ 147 µg/mL) | – | – | – | – | – | – | – | – | – | – | – | – | – | – |
| CCn1cc(C(=O)O)c(=O)c2ccc(C)nc21 [NALIDIXIC ACID] | > 200 µM | 100 µM (≈ 23.2 µg/mL) | > 200 µM | – | – | > 200 µM | – | – | – | – | – | – | – | – | – | – | – | – | – | – |

Further lines, with some results ahead:

| MIC (Escherichia coli) | MIC (Klebsiella pneumoniae [1]) | MIC (Pseudomonas aeruginosa [2]) | MIC [3] | MIC (Staphylococcus aureus [4]) | MIC (Acinetobacter baumannii [5]) | MIC (Cryptococcus neoformans) | MIC (Acinetobacter baumannii [7]) | MIC (Klebsiella pneumoniae [9]) | Activity (Pseudomonas aeruginosa [10]) | Activity (Klebsiella aerogenes) | MIC (Candida albicans) | SMILES | Activity (Staphylococcus aureus [6]) | CC50 at 20 h [8] | hemolysis at 1 h, 50 µM [11] | Activity (Pseudomonas aeruginosa [12]) | IC50 (L6) | Activity (Pseudomonas aeruginosa [13]) | Activity (Staphylococcus aureus [14]) | HC50 at 1 h [15] |
| --- | --- | --- | --- | --- | --- | --- | --- | --- | --- | --- | --- | --- | --- | --- | --- | --- | --- | --- | --- | --- |
| > 200 µM | 50 µM (≈ 16.2 µg/mL) | > 200 µM | 3 to 6 µM (≈ 0.969 to 1.94 µg/mL) | 1.5 to 3 µM (≈ 0.485 to 0.969 µg/mL) | > 200 µM | – | – | – | – | – | – | O=C(N[C@H](CO)[C@H](O)c1ccc([N+](=O)[O-])cc1)C(Cl)Cl [CHLORAMPHENICOL] | – | – | – | – | – | – | – | – |
| 200 µM | – | 200 µM | > 200 µM | 25 µM | – | 4.9 µM | > 39.6 µM | > 39.6 µM | Dose-dependent effect | Dose-dependent effect | > 39.6 µM | O=C(NCCCNCCCCNCCCNC(=O)C(=O)c1c[nH]c2c(F)cccc12)C(=O)c1c[nH]c2c(F)cccc12.O=C(O)C(F)(F)F.O=C(O)C(F)(F)F | Dose-dependent effect | 18.7 µM | 8.4% | Dose-dependent effect | 38.7 µM | 3.125 µM | Dose-dependent effect | – |
| 50 µM | – | 100 µM | – | 25 µM | – | 3.65 µM | > 29.4 µM | > 29.4 µM | – | – | > 29.4 µM | O=C(NCCCNCCCCNCCCNC(=O)C(=O)c1c[nH]c2cc(Br)c(Br)cc12)C(=O)c1c[nH]c2cc(Br)c(Br)cc12.O=C(O)C(F)(F)F.O=C(O)C(F)(F)F | – | 1.62 µM | 88.7% | – | 6.03 µM | 25 µM | – | 17 µM |
